Measured values taken from PubChem BioAssay.
Results filed as inconclusive are left out.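 Rule for the calls, unless noted: active = inhibition over a set limit, the all-compound mean plus 3 SD, in both replicate runs; inconclusive = over that limit in just one replicate run; inactive = at or under that limit in both runs.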

Legend:
[1] = OD615 S. cerevisiae growth inhibition, permissive medium, pilot counter-assay, permissive growth control for S. cerevisiae lifespan shortening project (AID 705;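 active = growth inhibition above 25% in both replicates, a cutoff set 3 SD above the mean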); conditions: OD615, 24 h, at 10 µM, hits give high values
In short: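 System: Engineered DeaD yeast | Buffer or medium: SC raffinose/galactose permissive medium | Incubation: Cells pre-grown 4 h, then 24 h compound exposure, 30 °C humidified | Measured by: Absorbance (optical density) at 615 nm | Read-out: Reduction in yeast growth (OD615)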

[2] = Restrictive medium S. cerevisiae growth inhibition, OD615, pilot screen of yeast lifespan reduction project, restrictive growth control (AID 706;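 active = growth inhibition above a set limit, 3 SD over mean compound inhibition, in both replicates, cut at about 43% in these data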;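 note: modified DeaD lifespan yeast strain shifted to restrictive glucose medium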); conditions: OD615, 48 h, at 10 µM, hits give high values
In short: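 Material: modified S. cerevisiae; Medium: glucose-based CSMM-D restrictive medium; Compound dosing: one concentration, 10 µM final, 0.25% DMSO; Incubation: 48 h compound exposure at 30 °C; Measured by: OD615.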

[3] = viability gain of MRP-1-high H69AR cells under doxorubicin, pilot screen, MRP-1 activator project, CellTiter-Glo, duplicate (AID 807;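 active = viability increase at or above a cutoff of the median across tested compounds plus 3 SD, cut at about 8.5% in these data, passing the limit was not always enough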;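 note: compound pretreatment 18-22 h then 72 h combined with doxorubicin; 0% = doxorubicin alone and 100% = vehicle without doxorubicin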); conditions: H69AR viability with doxorubicin, CellTiter-Glo luminescence; at 10 µM; hits give high values
[4] = growth suppression of beta-catenin knockout HCT116, pilot screen, human colon tumor cells (AID 823;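 active = cell viability at or below a set limit in both duplicate runs, the limit being the all-compound median minus 4 SD, cut at about 23% in these data, passing the limit was not always enough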;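 note: 0% = wells killed by 20 µM Hyamine and 100% = untreated DMSO cell wells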); conditions: CellTiter-Glo, 60 h, at 10 µM, hits give low values
[5] = growth suppression of PTEN-deleted HCT116, pilot screen, cell-based, HCT116 clonal line, CellTiter-Glo (AID 824;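 active = viability at or below 27.92% in each of two runs, the all-compound median minus 4 SD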;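 note: 0% = 20 µM Hyamine control and 100% = vehicle cell control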); conditions: 60 h, at 10 µM, hits give low values
[6] = inhibitors of the yeast RAM network, pilot screen, dse1pr::URA3 reporter, 5-FOA selection (AID 869);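 note: 0% = DMSO wells with no growth and 100% = 10 µM 1-NA-PP1 with full growth; RAM network block rescues cells from 5-FOA so hits raise OD615 growth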; conditions: S. cerevisiae dse1pr::URA3 5-FOA growth, OD615, 2 d; at 10 µM; hits give high values; strain carries analog-sensitive mutant Cbk1 kinase
[7] = RAM signaling pathway blockade in yeast – S. cerevisiae, Pdr1DBD-CYC8 efflux-inhibited sensitized strain, primary screen (AID 1298;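 active = RAM network inhibition above 8.4% in each of two replicates, 3 SD over the compound average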;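 note: 0% = DMSO untreated cells without growth and 100% = 10 µM 1-NA-PP1 full growth; higher means more yeast growth rescued from 5-FOA killing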); conditions: S. cerevisiae cbk1-as DSE1-URA3 strain, 5-FOA growth OD615, 2 d; at 50 µM; hits give high values

COCCCNC(=O)c1oc2ccc(S(=O)(=O)N(C)C3CCCCC3)cc2c1C
inactive: growth inhibition [1] 1.36% | growth inhibition [2] 5.4% | viability increase [3] 0.15% | viability [4] 90.1% | viability [5] 94.2% | inhibition [6] -0.46% | RAM network inhibition [7] 1.23%

COc1cc2c(cc1OC)C(COc1ccc3c(C)cc(=O)oc3c1)N(C(=O)c1ccco1)CC2 (configuration not stated)
inactive: growth inhibition [1] -1.62% | growth inhibition [2] -3.73% | viability increase [3] -4.63% | viability [4] 91.8% | viability [5] 87.8% | inhibition [6] 1.6% | RAM network inhibition [7] 4.74%

O=c1nc2s/c(=C\c3ccco3)c(=O)n2nc1Cc1ccccc1
inactive: growth inhibition [1] -15.4% | growth inhibition [2] -3.2% | viability increase [3] -2.41% | viability [4] 97.7% | viability [5] 94.8% | inhibition [6] 2.04% | RAM network inhibition [7] 4.31%

CCOC(=O)c1c(C)c(C(=O)O)n(C)c1C
inactive: growth inhibition [1] -12.4% | growth inhibition [2] -19.7% | viability increase [3] 0.64% | viability [4] 99.5% | viability [5] 94.6% | inhibition [6] 2.54% | RAM network inhibition [7] 2.91%

Cc1ccc(NC(=O)CNS(=O)(=O)c2cccs2)cc1F
inactive: growth inhibition [1] -5.56% | growth inhibition [2] -17.9% | viability increase [3] 1.44% | viability [4] 100% | viability [5] 97.7% | inhibition [6] 0.01% | RAM network inhibition [7] -0.53%

COc1ccccc1NC(=O)C1=C(C)Nc2nc(-c3cccs3)nn2C1c1cccnc1 (configuration not stated)
inactive: growth inhibition [1] -13.7% | growth inhibition [2] -9.57% | viability increase [3] -5.67% | viability [4] 86.7% | viability [5] 91.4% | inhibition [6] 2.23% | RAM network inhibition [7] 4.86%

CC(Sc1nnc(Cn2c(=O)sc3ccccc32)n1C)c1ccccc1 (configuration not stated)
inactive: growth inhibition [1] -3.63% | growth inhibition [2] 15.1% | viability increase [3] 0.33% | viability [4] 92.8% | viability [5] 96.3% | inhibition [6] 1.69% | RAM network inhibition [7] 11.7%

CC1CCc2nc3ccc(S(=O)(=O)N4CCC(C(=O)NC5CCCC5)CC4)cc3c(C(=O)O)c2C1 (configuration not stated)
inactive: growth inhibition [1] -0.78% | growth inhibition [2] 10.5% | viability increase [3] -2.1% | viability [4] 94.8% | viability [5] 95.4% | inhibition [6] 1.08% | RAM network inhibition [7] 3.59%

CC(=O)c1c(C)cc(C)c(CSc2nc(C)cc(=O)[nH]2)c1C
inactive: growth inhibition [1] 2.49% | growth inhibition [2] 19.8% | viability increase [3] 0.08% | viability [4] 83% | viability [5] 74.2% | inhibition [6] 0.245% | RAM network inhibition [7] 2.49%

CCn1cc(S(=O)(=O)CC(=O)Nc2ccc3c(c2)OCCO3)c2ccccc21
inactive: growth inhibition [1] -12.1% | growth inhibition [2] -19.9% | viability increase [3] 0.14% | viability [4] 101% | viability [5] 95.3% | inhibition [6] 2.54% | RAM network inhibition [7] 9.35%

CCn1c2ccccc2c2nnc(SCC(=O)c3ccccc3)nc21
inactive: growth inhibition [1] -1.37% | growth inhibition [2] 13.5% | viability increase [3] -2.35% | viability [4] 94.8% | viability [5] 90.7% | inhibition [6] 2.33% | RAM network inhibition [7] 6.1%

Clc1ccc(Cn2cc(/C=N/n3cnnc3)c3ccccc32)cc1
inactive: growth inhibition [1] 9.77% | growth inhibition [2] 30.9% | viability increase [3] -7.71% | viability [4] 64.5% | viability [5] 62.3% | inhibition [6] 1.48% | RAM network inhibition [7] 3%

O=C(CCCCC(=O)N1CCN(c2ccccc2)CC1)N1CCN(c2ccccc2)CC1
inactive: growth inhibition [1] -2.23% | growth inhibition [2] 8.9% | viability increase [3] 0.82% | viability [4] 94.6% | viability [5] 86% | inhibition [6] 1.74% | RAM network inhibition [7] -0.46%

CC(OC(=O)c1cc[n+]([O-])cc1)C(=O)Nc1ccc(Cl)cn1 (configuration not stated)
inactive: growth inhibition [1] 0.77% | growth inhibition [2] 0.53% | viability increase [3] -1.44% | viability [4] 102% | viability [5] 98.3% | inhibition [6] 1.23% | RAM network inhibition [7] 1.61%

CCOC(=O)N1CCN(C(=O)CN(c2cc(Cl)ccc2OC)S(=O)(=O)c2ccccc2)CC1
inactive: growth inhibition [1] 6.4% | growth inhibition [2] -12% | viability increase [3] -2.13% | viability [4] 97.1% | viability [5] 84.1% | inhibition [6] 1.68% | RAM network inhibition [7] 2.07%

Cc1cc(C(=O)Nc2cccnc2)on1
inactive: growth inhibition [1] -5.72% | growth inhibition [2] -5.71% | viability increase [3] -1.86% | viability [4] 103% | viability [5] 93.4% | inhibition [6] 0.355% | RAM network inhibition [7] 2.08%
